PGC1a acetyl inh: lowers PGC1a acetylation signal in U2OS cells. AlphaScreen anti-acetyl-lysine; with virally co-expressed GCN5 acetyltransferase. inhibition, % at 15.6 µM. 350,000 tested, 0.17% active;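 active = every replicate shows inhibition of at least 40%; inconclusive = mean inhibition at least 40% but some replicate below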;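 also: 0% = neutral control wells and 100% = positive control wells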
FGF22 binding: FGF22 (human) thermal shift binding; recombinant FGF22 thermal shift, SYPRO orange fluorescence; percent of sucrose octasulfate shift, DMSO zero; activity (Tm shift, normalised), % at 9.99 µM; 340,000 tested, 1.5% active;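 active = mean Tm shift, scaled 0 neutral to 100 positive control, at about 1.3% or above, every replicate too, limit read from the data; inconclusive = no clear call, values can overlap the other calls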
rRNA inh HTS: inhibitors of bacterial rRNA selective over humanized ribosomes. 350,000 tested, 1.6% active. GFP signal change (wild-type ribosome), % (test concentration not listed). E. coli WT GFP vs humanized-ribosome RFP mutants, fluorescence, 24 h; hits give low values; DMSO median 0, no signal -100;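 active = significant combined selectivity score with lowered wild-type GFP, culture density cut under 30%, mutant RFP and density less affected; inactive = any of these conditions unmet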
Env fusion inh: HIV envelope-mediated fusion inhibition; HeLa-JRFL Env/CEM21 cell fusion, luciferase; inhibition, % at 12.3 µM; 360,000 tested, 1.1% active; AID 651610;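 active = mean replicate inhibition score of at least 50 and every replicate individually at or above 50; inconclusive = only one of the two criteria met; inactive = mean below 50 and not all replicates reaching 50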;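 also: 0% = plate neutral controls and 100% = maraviroc near 300 nM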
Cneo AK release: causes C. neoformans cell lysis. AID 651654. adenylate kinase release luminescence, 4 h; normalised: neutral wells 0, clomiphene wells 100. lysis activity, % at 15 µM. 360,000 tested, 0.2% active;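 active = mean lysis activity across replicates of at least 80%, whatever share of replicates individually reach that level; inactive = mean lysis activity below 80%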
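Material – Cryptococcus neoformans yeast cells · Quantity – 5 × 10^6 yeast cells/mL · Buffer or medium – YPD medium · Compound – single dose · Timing – 4 h static compound exposure, 37 °C, read 1 h post-reagent · Signal – adenylate kinase release luminescence · Read-out basis – lysis from increased AK signal · Benchmarks – Clomiphene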
ERAP1 HTS inh: inhibitors of human ERAP1 aminopeptidase; Q9NZ08; recombinant ERAP1, Leu-AMC fluorescence, 60 min; 340,000 tested, 0.15% active; inhibition, % at 10.7 µM;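 active = mean replicate inhibition of at least 30%, or all replicates individually reaching that 30% level; inactive = mean below 30% and not every replicate reaching it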;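 also: 0% = neutral control wells and 100% = L-leucinethiol positive control wells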
Target sequence (Q9NZ08 whole entry, looked up): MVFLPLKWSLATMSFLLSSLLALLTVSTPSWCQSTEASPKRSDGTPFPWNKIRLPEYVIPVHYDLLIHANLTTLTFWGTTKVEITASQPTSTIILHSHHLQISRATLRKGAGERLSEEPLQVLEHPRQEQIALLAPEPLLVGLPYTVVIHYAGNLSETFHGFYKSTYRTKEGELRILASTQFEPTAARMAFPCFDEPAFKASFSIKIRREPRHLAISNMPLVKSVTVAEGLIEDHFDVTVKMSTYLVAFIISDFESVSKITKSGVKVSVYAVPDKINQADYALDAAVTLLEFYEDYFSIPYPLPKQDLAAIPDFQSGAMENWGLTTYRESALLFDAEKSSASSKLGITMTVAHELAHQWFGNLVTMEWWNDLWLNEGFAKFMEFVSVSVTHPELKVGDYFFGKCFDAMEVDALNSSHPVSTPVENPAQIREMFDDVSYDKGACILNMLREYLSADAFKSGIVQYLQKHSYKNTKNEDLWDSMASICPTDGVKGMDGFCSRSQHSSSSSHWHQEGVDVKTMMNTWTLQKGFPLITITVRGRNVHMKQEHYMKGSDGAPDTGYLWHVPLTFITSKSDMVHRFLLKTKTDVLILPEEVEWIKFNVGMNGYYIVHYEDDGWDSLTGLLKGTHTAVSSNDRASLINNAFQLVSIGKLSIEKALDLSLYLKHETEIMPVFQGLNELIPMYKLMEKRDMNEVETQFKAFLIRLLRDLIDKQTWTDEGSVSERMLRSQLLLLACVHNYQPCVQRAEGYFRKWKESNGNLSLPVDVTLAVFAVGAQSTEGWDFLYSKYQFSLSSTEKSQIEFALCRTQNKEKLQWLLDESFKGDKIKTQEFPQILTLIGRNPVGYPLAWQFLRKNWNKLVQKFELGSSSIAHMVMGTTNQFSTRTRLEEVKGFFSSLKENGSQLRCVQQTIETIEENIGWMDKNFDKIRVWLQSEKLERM
AID977621: wild-type E. coli growth inhibition versus H69 humanized strain – H69 mutant RFP, wild-type GFP, cherry-pick, dose response; activity change, negative = inhibition at 50 µM; 1,900 tested, under 10 active; fluorescence, 24 h; AID 977621; shares compounds with rRNA inh HTS;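 active = Wild-type ribosome reporter drop at least double the humanized mutant ribosome reporter drop, growth loss under a set limit; inconclusive = no clear call, values can overlap the other calls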;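 also: wild-type GFP and H69 mutant RFP strains grown together 50/50 in each well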
AID977628: growth of wild-type and h24-humanized E. coli strains – h24 mutant RFP vs wild-type GFP, cherry-pick, dose response; shares compounds with rRNA inh HTS; E. coli WT GFP strain growth, fluorescence, 24 h; activity change, negative = inhibition at 50 µM; 1,900 tested, under 10 active; AID 977628;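 active = compound lowering the normal-ribosome reporter at least twice as much as the humanized-ribosome reporter, growth loss under a set limit; inconclusive = no clear call, values can overlap the other calls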;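 also: wild-type GFP and h24 humanized RFP strains co-cultured 1 to 1 per well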
* marks the source's active call; other numbers are inactive results; ? = inconclusive; . = no result given; [ ] = remark or other dose. This is a sample that favours compounds with a hit; in the whole collection about 3.5% have one here.

SMILES | PGC1a acetyl inh | FGF22 binding | rRNA inh HTS | Env fusion inh | Cneo AK release | ERAP1 HTS inh | AID977621 | AID977628
CC1(C)CC(=O)c2cnc(N3CCc4ccccc43)nc2C1 | -9.2 | 0.0 | -34.2* | -87.5 | . | 20.5 | -2.73 | .
COc1ccc(CN2C(=O)CC(Cc3cc(C)cc(C)c3)C2=O)cc1OC (stereo unspecified) | . | 0.5 | -20.4* | 25.0 | . | -2.1 | -7.8 | .
Cc1ccc(-c2csc(N3C(=N)SCC3=O)n2)cc1 | . | -0.2 | 1.5 | -53.3 | . | 5.7 | . | .
O=C(CCCOc1ccccc1)NCCc1nc2ccccc2[nH]1 | -2.1 | 0.1 | -19.1* | -6.1 | -1.1 | 3.3 | . | 6.37
Cc1nn(-c2cccc(Cl)c2)nc1C(=O)O | . | 0.3 | -16.4* | -5.4 | . | 2.1 | -9.96 | .
O=C(O)c1cccc(CN2C(=O)CSC2=O)c1 | 1.3 | . | . | . | -1.4 | . | . | .
O=S(=O)(c1ccc(Cl)cc1)N1CCN=C1SCc1cccnc1 | . | -0.1 | -3.5 | 4.3 | . | -2.6 | . | .
O=C(C1CCOCC1)N1CC[C@@H]2[C@H](CO)Nc3ccc(Br)cc3[C@@H]21 | 9.5 | -0.4 | -0.4 | . | -11.7 | -1.5 | . | .
COc1ccccc1CNC(=O)c1cc2sccc2n1C | -1.2 | 0.1 | -20.4* | . | . | 0.0 | -5.15 | .
CCn1c(C(=O)NC(C)c2ccc3c(c2)OCCO3)cc2sccc21 (stereo unspecified) | -15.8 | 0.2 | -16.0 | -18.5 | 4.3 | -1.7 | . | .
O=C1OC(c2ccc(Cl)cc2)=C/C1=C/c1cccnc1 | . | 0.1 | 15.8 | 13.1 | 2.8 | 29.1 | . | .
O=C(c1ccc(Cl)c(S(=O)(=O)N2CCCCC2)c1)N1CCN(c2ccccc2)CC1 | 2.6 | 0.1 | . | 25.6 | -2.9 | -7.2 | . | .
COC(=O)c1cc2c(c3c4cc(OC)ccc4n(C(=O)c4ccccc4)c13)C(=O)N(Cc1ccco1)C2 | . | -0.2 | -14.2* | 18.7 | . | -4.9 | 0.152 | -7.38
CSc1ccccc1NC(=O)c1ccccc1N(Cc1ccccc1)S(C)(=O)=O | -28.6 | 0.2 | -24.1* | . | -0.5 | 3.6 | -1.56 | .
Cc1cc(C)n(CC(O)COc2ccc3ccccc3c2)n1 (stereo unspecified) | -0.9 | 0.2 | -28.9* | -31.9 | . | -1.1 | -16.5 | .
O=C(NNC(=O)c1cccs1)c1ccncc1 | 4.8 | 0.0 | 10.4 | 0.9 | . | -0.8 | . | .
CC(C)(C)NC(=O)NC(=O)CN1CCCCCCC1 | . | -0.1 | 17.2 | 2.3 | . | -0.7 | . | .
COC(=O)c1ccc(NC(=S)NCCCN2CCCC2=O)cc1 | -3.9 | 0.2 | -4.5 | 9.6 | -3.2 | 0.0 | . | .
COc1ccc(Br)c(-c2nc(CS(=O)(=O)c3ccc(F)cc3)no2)c1 | -26.7 | -0.1 | -26.6* | -2.5 | . | -3.1 | . | -7.55
COc1ccc(S(=O)(=O)N(C)C[C@H]2Oc3ccc(NC(=O)Nc4c(C)noc4C)cc3CC(=O)N([C@@H](C)CO)C[C@@H]2C)cc1 | -1.6 | 0.1 | -3.7 | -1.3[16.7 µM] | -1.2 | 1.1 | . | .
O=C(Nc1cccc(Cl)c1)N1C[C@@H]2[C@H](c3ccccc31)[C@H](CO)N2Cc1ccccc1Cl | -12.8 | -0.4 | -15.5 | . | -22.2 | 0.5 | . | .
C[C@H](O)C#Cc1cnc2c(c1)C(=O)N([C@@H](C)CO)C[C@@H](C)[C@@H](CN(C)C(=O)c1ccncc1)O2 | 4.7 | 0.2 | 3.9 | -1.8[16.7 µM] | 3.0 | -4.5 | . | .
CCC(=O)N(C)C[C@@H]1Oc2cc(-c3ccc(F)cc3)ccc2S(=O)(=O)N([C@@H](C)CO)C[C@@H]1C | 18.4 | -0.3 | -9.7 | -16.1[16.7 µM] | 0.3 | 0.0 | . | .
O=Cc1cn(CC(=O)Nc2ccc3c(c2)OCO3)c2ccccc12 | -1.8 | 0.3 | -20.2 | 16.5 | . | 2.8 | . | .
Cn1cc(CN(CCO)Cc2cccs2)c(-c2cccc(Cl)c2)n1 | . | 0.2 | -30.9* | 2.6 | 0.4 | -1.7 | 5.87 | -12.2
SMILES | PGC1a acetyl inh | FGF22 binding | rRNA inh HTS | Env fusion inh | Cneo AK release | ERAP1 HTS inh | AID977621 | AID977628
Clc1ccc2c(c1)-c1ccccc1C1=NCCN12 | . | -0.1 | . | 12.0 | . | -2.8 | . | .
Cc1nnc(NCc2ccco2)s1 | 4.6 | . | . | 2.4 | -2.6 | . | . | .
CC(C)NC(=O)Nc1ccc2c(c1)CC(=O)N([C@@H](C)CO)C[C@H](C)[C@H](CN(C)S(C)(=O)=O)O2 | 0.0 | 0.1 | 1.4 | 6.8[16.7 µM] | 12.9 | -1.7 | . | .
CCCC#Cc1ccc([C@@H]2[C@@H](CO)N3CCCCN(CC4CC4)C[C@@H]23)cc1 | -26.5 | -0.2 | 3.3 | . | 2.7 | -3.5 | . | .
C=CC[C@H]1CC(C)=C[C@H](CC=C)N1C(=O)c1cc(COc2ccccc2SC)on1 | -15.1 | -0.1 | 6.7 | 9.7 | -0.9 | 1.1 | . | .
Cn1cc(CN2CCCC(C(=O)c3cccs3)C2)c(-c2cccc(Cl)c2)n1 (stereo unspecified) | -7.1 | -0.1 | -25.2* | 14.7 | 0.1 | -2.4 | -1.79 | -2.94
COC(=O)CC#C[C@H](C)[C@@H](NS(=O)(=O)c1ccc([N+](=O)[O-])cc1)C(C)(C)C | . | 41.7 | -13.5* | -13.8 | . | -1.6 | ? | ?
Brc1ccc(-c2nc3c4ccccc4ccn3c2Cc2ccccc2)cc1 | -2.7 | -0.4 | -21.9* | -5.5 | . | -2.6 | 9.08 | 0.426
CC1CCN(C(=O)COC(=O)c2ccccc2NC(=O)c2ccco2)CC1 | . | -0.4 | -31.7* | 15.5 | . | -3.8 | -15.8 | -5.76
Cc1c(CN(C)C)c2c(n1C)C(=O)c1ccc(Br)cc1-2 | -4.6 | . | . | -10.4 | 0.4 | . | . | .
CN(c1ccccc1)S(=O)(=O)c1cccc(NC(=O)CCNC(=O)c2ccc([N+](=O)[O-])cc2)c1 | -10.5 | 0.1 | -16.7* | 28.3 | 1.7 | -2.0 | -4.66 | ?
CCn1cc(CCC(=O)NCCc2ccccc2)c2ccccc21 | -11.3 | -0.2 | -19.3* | 11.5 | 0.5 | 3.1 | -7.97 | ?
O=C(Nc1ccc(C(=O)Nc2ccccc2Cl)cc1)c1cccnc1 | . | 0.0 | -19.9* | -3.5 | -1.1 | 3.1 | -1.82 | -11.4
Nc1cc(=O)[nH]c(SCCOc2ccccc2)n1 | -3.0 | . | -0.6 | 2.4 | . | -3.2 | . | .
Fc1cccc(Cc2c(-c3ccco3)nc3c4ccccc4ccn23)c1 | 1.1 | -0.1 | -21.3* | 68.6* | -3.8 | -2.4 | -9.83 | .
O=C(NCc1ccco1)c1ccc(COc2cccc3ccccc23)cc1 | -0.1 | 0.3 | -23.8* | 7.5 | -2.2 | -3.8 | -15.9 | .
Cc1ccc(Cl)cc1N1CCN(C(=O)c2ccc3nc[nH]c3c2)CC1 | . | 0.1 | -45.5* | 11.7 | . | 7.0 | -16.6 | .
CC(=O)Nc1ccc(OCC(=O)N2CCC(Cc3ccccc3)CC2)cc1 | -9.7 | 0.0 | -19.5* | 5.0 | . | -0.2 | -25.8 | .
